Test results reported in PMC3114175 (Bioorganic & medicinal chemistry, 2011).

Legend:
TLR7 = target: T1, TLR7 (Homo sapiens, UniProt Q9NYK1); experiment: TLR7 antagonism reporter gene assay; format: cell-based
T1 sequence (Q9NYK1 27-1049): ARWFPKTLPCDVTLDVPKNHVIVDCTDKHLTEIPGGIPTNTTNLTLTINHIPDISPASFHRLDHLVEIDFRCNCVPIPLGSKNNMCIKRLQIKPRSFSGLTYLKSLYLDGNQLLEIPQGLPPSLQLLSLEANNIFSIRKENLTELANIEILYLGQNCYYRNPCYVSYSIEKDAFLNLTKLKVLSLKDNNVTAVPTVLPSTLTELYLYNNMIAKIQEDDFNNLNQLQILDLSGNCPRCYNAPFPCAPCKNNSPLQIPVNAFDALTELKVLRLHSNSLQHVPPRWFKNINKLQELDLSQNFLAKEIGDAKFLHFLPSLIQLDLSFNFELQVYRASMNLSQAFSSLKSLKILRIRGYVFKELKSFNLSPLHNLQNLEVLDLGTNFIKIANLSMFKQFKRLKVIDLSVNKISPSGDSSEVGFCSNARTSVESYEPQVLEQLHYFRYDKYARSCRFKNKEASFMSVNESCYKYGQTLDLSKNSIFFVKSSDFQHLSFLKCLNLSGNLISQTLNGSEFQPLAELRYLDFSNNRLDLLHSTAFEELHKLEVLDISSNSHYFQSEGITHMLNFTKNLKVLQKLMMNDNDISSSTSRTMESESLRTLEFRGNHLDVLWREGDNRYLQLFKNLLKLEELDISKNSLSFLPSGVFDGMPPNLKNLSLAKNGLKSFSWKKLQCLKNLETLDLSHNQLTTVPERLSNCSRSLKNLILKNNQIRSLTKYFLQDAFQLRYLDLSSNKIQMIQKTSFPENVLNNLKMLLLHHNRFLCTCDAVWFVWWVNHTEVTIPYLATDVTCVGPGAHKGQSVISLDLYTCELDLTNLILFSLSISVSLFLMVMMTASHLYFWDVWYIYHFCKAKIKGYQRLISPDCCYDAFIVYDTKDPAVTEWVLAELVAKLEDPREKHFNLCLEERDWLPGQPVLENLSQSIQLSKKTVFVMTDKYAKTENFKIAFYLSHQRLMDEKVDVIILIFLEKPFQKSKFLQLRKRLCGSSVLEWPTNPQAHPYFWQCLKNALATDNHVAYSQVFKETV
Procedure, shortened: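 HEK-Blue-7 cells (HEK293 stably expressing TLR7 plus NF-κB/AP-1-driven secreted alkaline phosphatase reporter) were kept in selection medium with zeocin and normocin and grown to confluency. They were stimulated with gardiquimod at 1 μg/mL, or 250 ng/mL for Schild analysis, with serially diluted test compound (top 250 μM) added concurrently. After overnight incubation, supernatant sAP was read with chromogen at 620 nm. Replicates were duplicate or quadruplicate.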

TLR8 = target: T2, TLR8 (Homo sapiens, UniProt Q9NR97); experiment: TLR8 antagonism reporter gene assay; format: cell-based
T2 sequence (Q9NR97 27-1041): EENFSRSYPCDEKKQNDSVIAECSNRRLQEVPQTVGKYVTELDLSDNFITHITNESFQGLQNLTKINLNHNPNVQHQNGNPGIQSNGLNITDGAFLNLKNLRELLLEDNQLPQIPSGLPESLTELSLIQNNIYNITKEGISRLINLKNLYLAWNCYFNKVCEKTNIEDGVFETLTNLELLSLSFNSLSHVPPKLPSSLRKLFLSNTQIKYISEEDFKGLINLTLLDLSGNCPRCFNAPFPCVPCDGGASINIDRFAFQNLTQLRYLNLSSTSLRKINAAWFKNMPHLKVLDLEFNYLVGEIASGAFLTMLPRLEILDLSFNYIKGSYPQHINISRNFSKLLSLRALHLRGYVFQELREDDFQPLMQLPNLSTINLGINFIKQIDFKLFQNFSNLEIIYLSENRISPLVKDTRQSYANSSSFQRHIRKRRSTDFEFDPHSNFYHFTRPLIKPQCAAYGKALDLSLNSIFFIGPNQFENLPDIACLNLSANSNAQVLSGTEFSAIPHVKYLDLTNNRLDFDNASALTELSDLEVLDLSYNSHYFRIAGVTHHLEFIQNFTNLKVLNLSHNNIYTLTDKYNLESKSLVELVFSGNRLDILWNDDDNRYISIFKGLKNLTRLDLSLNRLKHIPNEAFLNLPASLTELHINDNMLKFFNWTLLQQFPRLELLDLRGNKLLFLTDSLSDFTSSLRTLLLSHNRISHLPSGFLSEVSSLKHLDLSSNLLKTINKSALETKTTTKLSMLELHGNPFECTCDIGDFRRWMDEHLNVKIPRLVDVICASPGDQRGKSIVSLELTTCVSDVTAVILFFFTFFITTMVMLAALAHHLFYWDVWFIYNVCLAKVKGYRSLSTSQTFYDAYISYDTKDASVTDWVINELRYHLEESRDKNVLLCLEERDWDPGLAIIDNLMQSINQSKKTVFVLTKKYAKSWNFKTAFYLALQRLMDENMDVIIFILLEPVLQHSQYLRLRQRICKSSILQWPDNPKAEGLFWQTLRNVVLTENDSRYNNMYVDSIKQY

Row | IC50 (TLR7) [µM] | Compound | also measured
1 | – | CCCCCCCCCc1nc2c3ccccc3ncc2n1C [Compound 8d] | TLR7-inhibitory activity (TLR7): low micromolar TLR7-inhibitory activity
2 | > 250 | CCNCc1nc2c3ccccc3nc(NC(=O)c3ccccc3)c2n1CC(C)(C)O [Compound 11, N-(2-((ethylamino)methyl)-3-(2-hydroxy-2-methylpropyl)-3H-imidazo[4,5-c]quinolin-4-yl)benzamide] | –
3 | – | C#CCn1c(CCCCCCCCC)nc2c3ccccc3ncc21 [Compound 7d] | TLR7-inhibitory activity (TLR7): low micromolar TLR7-inhibitory activity
4 | > 250 | CC(C)(O)Cn1c(C2CCCCC2)nc2c3ccccc3ncc21 [Compound 4c] | –
5 | > 250 | CCNCc1nc2c3ccccc3[n+]([O-])cc2n1CC(C)(C)O [Compound 10, 2-((ethylamino)methyl)-3-(2-hydroxy-2-methylpropyl)-3H-imidazo[4,5-c]quinoline 5-oxide] | –
6 | > 250 | COc1ccc(Cn2c(-c3ccccc3)nc3c4ccccc4ncc32)cc1 [Compound 5b, 3-(4-methoxybenzyl)-2-phenyl-3H-imidazo[4,5-c]quinoline] | IC50 (TLR8): > 250 µM
7 | > 250 | CCNCc1nc2c3ccccc3ncc2n1CCCO [Compound 6a, 3-(2-((ethylamino)methyl)-3H-imidazo[4,5-c]quinolin-3-yl)propan-1-ol] | IC50 (TLR8): > 250 µM
8 | – | COc1ccc(Cn2c(-c3ccccc3)nc3c4ccccc4[n+](Cc4ccc(OC)cc4)cc32)cc1 [Compound 12, 3,5-bis(4-methoxybenzyl)-2-phenyl-3H-imidazo[4,5-c]quinolin-5-ium] | Mode of inhibition by Schild analyses (TLR7; agonist gardiquimod 1 μg/mL and 250 ng/mL): competitive
9 | > 250 | CC(C)(O)Cn1c(-c2ccccc2)nc2c3ccccc3ncc21 [Compound 4b, 2-methyl-1-(2-phenyl-3H-imidazo[4,5-c]quinolin-3-yl)propan-2-ol] | –
